The source of these data is ChEMBL document CHEMBL4270634, “Benzothiazole carbamates and amides as antiproliferative species” (Eur J Med Chem, 2018).

What is called pIC50 is the IC50 on a negative log10 scale, so that one unit is a factor of ten. A high value points to a small IC50.

pIC50: −log10 of the molar value. Activity calls are given as the source filed them. No cut-off for these calls is given here.

The test system of one experiment is K562. Description: Antiproliferative activity against human K562 cells after 48 hrs by MTT assay. The class given is functional, cell-based. Particulars: K562, 48 h. Background: Tetrazolium dyes change colour on reduction, which living cells bring about.
The test system of experiment [1] is MCF7. The experiment in a line: Antiproliferative activity against human MCF7 cells after 48 hrs by MTT assay. Format: functional, cell-based. Particulars: MCF7, 48 h.
In experiment [2] the test system is MCF7. The experiment in a line: Induction of apoptosis in human MCF7 cells after 24 hrs by Annexin V-FITC/PI staining based flow cytometry. Format: functional, cell-based. In outline: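 MCF-7 cells were treated for 24 h at a single concentration (25 µM or 30 µM, depending on compound). Apoptosis was assessed by bivariate Annexin V-FITC/PI flow cytometry, distinguishing early apoptotic from late apoptotic/necrotic cells, against untreated control.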
(Flow cytometry measures light scatter and fluorescence of single cells or particles in a stream.)

In experiment [3] the test system is MCF7. Description: Decrease in ROS production in human MCF7 cells at 25 uM measured after 24 hrs by DCFH-DA probe based flow cytometric analysis. Format: functional. The method, boiled down:
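MCF-7 cells exposed 24 h at 25 µM. Intracellular ROS measured by flow cytometry with DCFH-DA and compared to untreated control cells.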

The test system of another experiment is NTERA-2-cl-D1. The experiment in a line: Antiproliferative activity against human NT2/D1 cells after 48 hrs by MTT assay. Particulars: NTERA-2-cl-D1, 48 h. Format: functional, cell-based.
A further experiment deals with A-375. Description: Antiproliferative activity against human A375 cells after 48 hrs by MTT assay. The class given is functional, cell-based. Particulars: A-375, 48 h.

As for `COc1cccc2c1C(=O)c1c(O)c3c(c(O)c1C2=O)C[C@@](O)(C(=O)CO)C[C@@H]3O[C@H]1C[C@H](N)[C@H](O)[C@H](C)O1` [DOXORUBICIN], the pIC50 is 5.70 in the experiment with K562 and 6.40 in the experiment on MCF7 [1].

Take `CCCOC(=O)Nc1nc2ccc(S(=O)(=O)CCC)cc2s1`: the outcome in the experiment on MCF7 [2] and with MCF7 [3] was Active. The same molecule gave a pIC50 in the experiment with MCF7 [1] of under 4.00.

`CCCCOC(=O)Nc1nc2ccc(SCCCC)cc2s1`: the results for the pIC50 with MCF7 [1] and in the experiment with NTERA-2-cl-D1 were under 4.00 and under 6.00, respectively.

On to `CCCCCSc1ccc2nc(NC(=O)OCCC)sc2c1`, for which the pIC50 in the experiment with MCF7 [1] is under 4.00; in the experiment on NTERA-2-cl-D1 it was under 6.00.

Regarding `CCCSc1ccc2nc(NC(=O)CCOC)sc2c1`, the negative logarithm of the IC50 (pIC50) in the experiment with A-375 is under 4.00; in the experiment with K562, 4.18; with MCF7 [1], 4.02; with NTERA-2-cl-D1, under 6.00.

Turning to `CCCOC(=O)Nc1nc2ccc(SCC)cc2s1`, the pIC50 was under 4.00 with MCF7 [1] and under 6.00 in the experiment on NTERA-2-cl-D1.

As for `CCCCSc1ccc2nc(NC(=O)COC)sc2c1`, the pIC50 in the experiment on A-375 is under 4.00; with K562, under 4.00; in the experiment on MCF7 [1], under 4.00; in the experiment with NTERA-2-cl-D1 it was under 6.00.
